Measurements from ChEMBL document CHEMBL1671845, “Inhibitors of HCV NS5A: From Iminothiazolidinones to Symmetrical Stilbenes” (ACS Med Chem Lett, 2011).

Key:
[1] = Chemical stability of the compound in DMSO assessed as conversion of (2S)-1-(4-(3-(3-fluorophenyl)-1-(furan-2-ylmethyl)-4-hydroxy-5-oxo-2-thioxoimidazolidin- 4-yl)phenylamino)-1-oxopropan-2-ylcarbamate after 18 hrs by HPLC analysis; format: physicochemical
[2] = Cytotoxicity against human HuH7 cells; format: cell-based, Huh-7
[3] = Chemical stability of the compound in DMSO assessed as conversion of (2S)-N-(4-(3-(3-Fluorophenyl)-1-(furan-2-ylmethyl)-4-hydroxy-5-oxo-2- thioxoimidazolidin-4-yl)phenyl)-2-(2-phenylacetamido)propanamide by HPLC analysis; format: physicochemical
Hepatitis C virus = assay: Antiviral activity against HCV1b infected in human HuH7 cells assessed as inhibition of viral replication after 72 hrs by FRET assay; format: functional, organism-based, Hepacivirus hominis; conditions: genotype 1b, Huh-7, 72 h
Procedure, shortened: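 Dual-replicon screen pairing an HCV genotype 1b replicon with a bovine viral diarrhea virus replicon, run in high-throughput mode. Results are reported as EC50.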

| Compound | EC50 (Hepatitis C virus) [nM] | further results |
| --- | --- | --- |
| C[C@H](NC(=O)OCc1ccccc1)C(=O)Nc1ccc(C2S/C(=N\c3cccc(F)c3)N(Cc3ccco3)C2=O)cc1 (stereo partly drawn) | 580 | Stability [1]: Unstable; CC50 [2]: > 100000 nM; Stability [3]: Unstable |
| O=C(Nc1ccc(C2S/C(=N\c3cccc(F)c3)N(Cc3ccco3)C2=O)cc1)OCc1ccccc1 (stereo not drawn) | 150000 |  |
| O=C(COCc1ccccc1)Nc1ccc(C2S/C(=N\c3cccc(F)c3)N(Cc3ccco3)C2=O)cc1 (stereo not drawn) | 61000 |  |
| CC(OCc1ccccc1)C(=O)Nc1ccc(C2S/C(=N\c3cccc(F)c3)N(Cc3ccco3)C2=O)cc1 (stereo not drawn) | 132000 |  |
| O=C(CCc1ccccc1)Nc1ccc(C2S/C(=N\c3cccc(F)c3)N(Cc3ccco3)C2=O)cc1 (stereo not drawn) | 75000 |  |
| COC(=O)CCCC(=O)Nc1ccc(C2S/C(=N\c3cccc(F)c3)N(Cc3ccco3)C2=O)cc1 (stereo not drawn) | 150000 |  |
| C[C@@H](NC(=O)OCc1ccccc1)C(=O)Nc1ccc(C2S/C(=N\c3cccc(F)c3)N(Cc3ccco3)C2=O)cc1 (stereo partly drawn) | 96000 |  |
| O=C(Nc1ccc(C2S/C(=N\c3cccc(F)c3)N(Cc3ccco3)C2=O)cc1)[C@@H]1CCCN1C(=O)OCc1ccccc1 (stereo partly drawn) | 110 |  |
| O=C(Nc1ccc(C2S/C(=N\c3cccc(F)c3)N(Cc3ccco3)C2=O)cc1)[C@H]1CCCN1C(=O)OCc1ccccc1 (stereo partly drawn) | 6500 |  |
| O=C(CNC(=O)OCc1ccccc1)Nc1ccc(C2S/C(=N\c3cccc(F)c3)N(Cc3ccco3)C2=O)cc1 (stereo not drawn) | 5000 |  |
| CC(C)(C)OC[C@H](NC(=O)OCc1ccccc1)C(=O)Nc1ccc(C2S/C(=N\c3cccc(F)c3)N(Cc3ccco3)C2=O)cc1 (stereo partly drawn) | > 50000 |  |
| CC[C@@H](C)[C@H](NC(=O)OCc1ccccc1)C(=O)Nc1ccc(C2S/C(=N\c3cccc(F)c3)N(Cc3ccco3)C2=O)cc1 (stereo partly drawn) | 6000 |  |
| O=C(N[C@@H](CSCc1ccccc1)C(=O)Nc1ccc(C2S/C(=N\c3cccc(F)c3)N(Cc3ccco3)C2=O)cc1)OCc1ccccc1 (stereo partly drawn) | > 50000 |  |
| O=C(N[C@@H](Cc1ccccc1)C(=O)Nc1ccc(C2S/C(=N\c3cccc(F)c3)N(Cc3ccco3)C2=O)cc1)OCc1ccccc1 (stereo partly drawn) | > 50000 |  |
| C[C@H](NC(=O)c1ccccc1)C(=O)Nc1ccc(C2S/C(=N\c3cccc(F)c3)N(Cc3ccco3)C2=O)cc1 (stereo partly drawn) | 1900 |  |
| O=C(Nc1ccc(C2S/C(=N\c3cccc(F)c3)N(Cc3ccco3)C2=O)cc1)[C@@H]1CCCN1C(=O)c1ccccc1 (stereo partly drawn) | 7900 |  |
| C[C@H](NC(=O)Cc1ccccc1)C(=O)Nc1ccc(C2S/C(=N\c3cccc(F)c3)N(Cc3ccco3)C2=O)cc1 (stereo partly drawn) | 6 | Stability [1]: Unstable; Stability [3]: Unstable |
| O=C(Nc1ccc(C2S/C(=N\c3cccc(F)c3)N(Cc3ccco3)C2=O)cc1)[C@@H]1CCCN1C(=O)Cc1ccccc1 (stereo partly drawn) | 23 |  |
| C[C@H](NC(=O)CCc1ccccc1)C(=O)Nc1ccc(C2S/C(=N\c3cccc(F)c3)N(Cc3ccco3)C2=O)cc1 (stereo partly drawn) | 3100 |  |
| O=C(Nc1ccc(C2S/C(=N\c3cccc(F)c3)N(Cc3ccco3)C2=O)cc1)[C@@H]1CCCN1C(=O)CCc1ccccc1 (stereo partly drawn) | 5100 |  |
| C[C@H](NC(=O)OCc1ccccc1)C(=O)Nc1ccc(C2S/C(=N\c3cccc(F)c3)N(CC3CCCO3)C2=O)cc1 (stereo partly drawn) | 650 |  |
| C[C@H](NC(=O)OCc1ccccc1)C(=O)Nc1ccc(C2S/C(=N\c3cccc(F)c3)N(Cc3cnccn3)C2=O)cc1 (stereo partly drawn) | 25 |  |
| O=C(Nc1ccc(C2S/C(=N\c3cccc(F)c3)N(Cc3cnccn3)C2=O)cc1)[C@@H]1CCCN1C(=O)OCc1ccccc1 (stereo partly drawn) | 38 |  |
| C[C@H](NC(=O)OCc1ccccc1)C(=O)Nc1ccc(C2S/C(=N\c3cccc(F)c3)N(Cc3ccccn3)C2=O)cc1 (stereo partly drawn) | 35 |  |

| Compound | EC50 (Hepatitis C virus) [nM] | further results |
| --- | --- | --- |
| O=C(Nc1ccc(C2S/C(=N\c3cccc(F)c3)N(Cc3ccccn3)C2=O)cc1)[C@@H]1CCCN1C(=O)OCc1ccccc1 (stereo partly drawn) | 2 |  |
| C[C@H](NC(=O)OCc1ccccc1)C(=O)Nc1ccc(C2S/C(=N\c3cccc(F)c3)N(Cc3cccnc3)C2=O)cc1 (stereo partly drawn) | 26 |  |
| C[C@H](NC(=O)OCc1ccccc1)C(=O)Nc1ccc(C2S/C(=N\c3cccc(F)c3)N(Cc3ccc(F)c(F)c3F)C2=O)cc1 (stereo partly drawn) | 550 |  |
| O=C(Nc1ccc(C2S/C(=N\c3cccc(F)c3)N(Cc3ccc(F)c(F)c3F)C2=O)cc1)[C@@H]1CCCN1C(=O)OCc1ccccc1 (stereo partly drawn) | 600 |  |
| C[C@H](NC(=O)OCc1ccccc1)C(=O)Nc1ccc(C2S/C(=N\c3ccc(C(F)(F)F)cc3)N(Cc3ccco3)C2=O)cc1 (stereo partly drawn) | 2200 |  |
| O=C(Nc1ccc(C2S/C(=N\c3ccc(C(F)(F)F)cc3)N(Cc3ccco3)C2=O)cc1)[C@@H]1CCCN1C(=O)OCc1ccccc1 (stereo partly drawn) | 980 |  |
| C[C@H](NC(=O)OCc1ccccc1)C(=O)Nc1ccc(C2S/C(=N\c3ccc(C(F)(F)F)c(F)c3)N(Cc3ccco3)C2=O)cc1 (stereo partly drawn) | 2500 |  |
| O=C(Nc1ccc(C2S/C(=N\c3ccc(C(F)(F)F)c(F)c3)N(Cc3ccco3)C2=O)cc1)[C@@H]1CCCN1C(=O)OCc1ccccc1 (stereo partly drawn) | 2200 |  |
| C[C@H](NC(=O)OCc1ccccc1)C(=O)Nc1ccc(C2S/C(=N\c3ccc(Cl)cc3)N(Cc3ccco3)C2=O)cc1 (stereo partly drawn) | 510 |  |
| O=C(Nc1ccc(C2S/C(=N\c3ccc(Cl)cc3)N(Cc3ccco3)C2=O)cc1)[C@@H]1CCCN1C(=O)OCc1ccccc1 (stereo partly drawn) | 1170 |  |
| CCc1ccc(/N=C2\SC(c3ccc(NC(=O)[C@H](C)NC(=O)OCc4ccccc4)cc3)C(=O)N2Cc2ccco2)cc1 (stereo partly drawn) | 1500 |  |
| CCc1ccc(/N=C2\SC(c3ccc(NC(=O)[C@@H]4CCCN4C(=O)OCc4ccccc4)cc3)C(=O)N2Cc2ccco2)cc1 (stereo partly drawn) | 1800 |  |
| C[C@H](NC(=O)OCc1ccccc1)C(=O)Nc1ccc(C2S/C(=N\c3ccc(C#N)cc3)N(Cc3ccco3)C2=O)cc1 (stereo partly drawn) | 37 |  |
| N#Cc1ccc(/N=C2\SC(c3ccc(NC(=O)[C@@H]4CCCN4C(=O)OCc4ccccc4)cc3)C(=O)N2Cc2ccco2)cc1 (stereo partly drawn) | 86 |  |
| C[C@H](NC(=O)OCc1ccccc1)C(=O)Nc1ccc(C2S/C(=N\c3cccc4c3OCCO4)N(Cc3ccco3)C2=O)cc1 (stereo partly drawn) | 10 |  |
| O=C(Nc1ccc(C2S/C(=N\c3cccc4c3OCCO4)N(Cc3ccco3)C2=O)cc1)[C@@H]1CCCN1C(=O)OCc1ccccc1 (stereo partly drawn) | 9 |  |
| C[C@H](NC(=O)OCc1ccccc1)C(=O)Nc1ccc(C2S/C(=N\c3cccc4ncccc34)N(Cc3ccco3)C2=O)cc1 (stereo partly drawn) | 20 |  |
| O=C(Nc1ccc(C2S/C(=N\c3cccc4ncccc34)N(Cc3ccco3)C2=O)cc1)[C@@H]1CCCN1C(=O)OCc1ccccc1 (stereo partly drawn) | 10 |  |
| C[C@H](NC(=O)OCc1ccccc1)C(=O)Nc1ccc(C2S/C(=N\c3ccc(N4CCOCC4)cc3)N(Cc3ccco3)C2=O)cc1 (stereo partly drawn) | 15 |  |
| O=C(Nc1ccc(C2S/C(=N\c3ccc(N4CCOCC4)cc3)N(Cc3ccco3)C2=O)cc1)[C@@H]1CCCN1C(=O)OCc1ccccc1 (stereo partly drawn) | 20 |  |
| O=C(Nc1ccc(/C=C/c2ccc(NC(=O)[C@@H]3CCCN3C(=O)Cc3ccccc3)cc2)cc1)[C@@H]1CCCN1C(=O)Cc1ccccc1 | 0.086 |  |
| O=C(Nc1ccc(/C=C/c2ccc(NC(=O)[C@H]3CCCN3C(=O)Cc3ccccc3)cc2)cc1)[C@H]1CCCN1C(=O)Cc1ccccc1 | > 10000 |  |
| O=C(Nc1ccc(/C=C/c2ccc(NC(=O)[C@@H]3CCCN3C(=O)OCc3ccccc3)cc2)cc1)[C@@H]1CCCN1C(=O)OCc1ccccc1 | 10 |  |
| O=C(Nc1ccc(/C=C/c2ccc(NC(=O)[C@H]3CCCN3C(=O)OCc3ccccc3)cc2)cc1)[C@H]1CCCN1C(=O)OCc1ccccc1 | > 10000 |  |
